Measurements published in ChEMBL document CHEMBL3045217, “Factors affecting the synergy of thiabendazole, sodium bicarbonate, and heat to control postharvest green mold of citrus fruit” (J Agric Food Chem, 2008).

Experiments:
[1] = test system: Penicillium digitatum; experiment: Fungicidal activity against Penicillium digitatum infected Valenica oranges assessed as fruit weight loss at 400 mg/L treated for 1 min at 40 degC postharvest at 20 hr after fungal conidial inoculation measured after 14 days of storage at 17 degC in presence of 0.5% SBC (water Rvb = 7.90%); format: functional
[2] = test system: Penicillium digitatum; experiment: (§1) Fungicidal activity against TBZ-sensitive Penicillium digitatum infected Valencia oranges assessed as postharvest green mold incidence at 600 mg/L treated for 1 min at 20 degC at 20 hr after fungal conidial inoculation measured after 7 days of storage at 20 degC in presence of 0.5% SBC (water Rvb = 64.2%); format: functional
Procedure, shortened: (§2)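 Fruit were surface-disinfected in 1 g/L hypochlorite for 30 s, rinsed, dried, then wounded twice equatorially (2 mm × 2 mm rod). Inoculation was a 1 min dip in P. digitatum conidia, 1 × 10^5 conidia/mL final. Fruit were held 20 h at 20 °C and 90% RH, dipped 1 min (SBC wt/vol), and air-dried. Storage was 20 °C, 90% RH. Decay incidence (% fruit with lesions) was scored at 5 d for mandarins and 7 d for oranges. Three replicates of 40 fruit were used; arcsin-transformed data were compared by LSD, p ≤ 0.05.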

[3] = test system: Penicillium digitatum; experiment: (§3) Fungicidal activity against TBZ-sensitive Penicillium digitatum infected Nova mandarins assessed as postharvest green mold incidence at 400 mg/L treated for 1 min at 40 degC at 20 hr after fungal conidial inoculation measured after 5 days of storage at 20 degC in presence of 0.5% SBC (water Rvb = 100%); format: functional; procedure, shortened: as §2
[4] = test system: Penicillium digitatum; experiment: Fungicidal activity against Penicillium digitatum infected Valenica oranges assessed as fruit weight loss at 400 mg/L treated for 1 min at 40 degC postharvest at 20 hr after fungal conidial inoculation measured after 7 days of storage at 17 degC (water Rvb = 3.42%); format: functional
[5] = test system: Fruit; experiment: Drug residues in Citrus sinensis cvs. Valencia late (Valencia oranges) at 600 mg/L treated for 1 min at 20 degC postharvest measured after 20 days of storage at 17 degC in presence of 1% SBC by GC analysis; format: ADME
Procedure, shortened: (§4)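 'Valencia' oranges were dipped 1 min in TBZ at 600 mg/L (20 °C, ±0.5, 1 or 2% wt/vol SBC), 400 mg/L (40 °C, ±SBC) or 200 mg/L (50 °C, alone), then air-dried. They were sampled at 0, 10 and 20 days at 17 °C. Peel of five fruit was frozen, and 5 g of homogenate was extracted with ethyl acetate/hexane (1/1) plus NaCl. The extract was dried under N2, taken up in acetone and analysed by GC. Results are mg/kg on a whole-fruit basis.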

[6] = test system: Inner fruit; experiment: Drug residues in Citrus sinensis cvs. Salustiana (Salustiana oranges) inner fruit at 600 mg/L treated for 3 min at 20 degC postharvest measured after overnight incubation at 17 degC by GC analysis; format: ADME; details: 0.05 h
Procedure, shortened: (§5)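 'Salustiana' oranges were washed with water and air-dried. They were dipped 1 or 3 min in TBZ 600 mg/L at 20 or 50 °C, or 1 min in TBZ 600 mg/L plus 2% SBC at 20 °C, then dried overnight at 17 °C in the dark. Surface residue was taken by water extraction and wax residue by chloroform extraction. Inner residue was measured in fruit after both extractions. Extracts were dried under N2, taken up in acetone and analysed by GC. Values are mg/kg on a whole-fruit basis.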

[7] = test system: Penicillium digitatum; experiment: as §1, with “2%” for “0.5%”, “20.8%)” for “64.2%)”; format: functional; procedure, shortened: as §2
[8] = test system: Penicillium digitatum; experiment: Fungicidal activity against Penicillium digitatum infected Valenica oranges assessed as fruit weight loss at 400 mg/L treated for 1 min at 40 degC postharvest at 20 hr after fungal conidial inoculation measured after 21 days of storage at 17 degC in presence of 2% SBC (water Rvb = 13.47%); format: functional
[9] = test system: Penicillium digitatum; experiment: Fungicidal activity against TBZ-sensitive Penicillium digitatum infected Nova mandarins assessed as postharvest green mold incidence at 400 mg/L treated for 1 min at 40 degC at 20 hr after fungal conidial inoculation measured after 5 days of storage at 20 degC (water Rvb = 100%); format: functional; procedure, shortened: as §2
[10] = test system: Fruit; experiment: Drug residues in Citrus sinensis cvs. Valencia late (Valencia oranges) at 600 mg/L treated for 1 min at 20 degC postharvest measured after 10 days of storage at 17 degC in presence of 0.5% SBC by GC analysis; format: ADME; procedure, shortened: as §4
[11] = test system: Cuticular wax; experiment: Drug residues in Citrus sinensis cvs. Salustiana (Salustiana oranges) cuticular wax at 600 mg/L treated for 1 min at 20 degC postharvest measured after overnight incubation at 17 degC by GC analysis; format: ADME; procedure, shortened: as §5
[12] = test system: Penicillium digitatum; experiment: Fungicidal activity against Penicillium digitatum infected Valenica oranges assessed as fruit weight loss at 400 mg/L treated for 1 min at 40 degC postharvest at 20 hr after fungal conidial inoculation measured after 21 days of storage at 17 degC (water Rvb = 8.83%); format: functional
[13] = test system: Penicillium digitatum; experiment: as §3, with “TBZ-resistant” for “TBZ-sensitive”, “2%” for “0.5%”, “61.7%)” for “100%)”; format: functional
[14] = test system: Fruit; experiment: Total drug residues in Citrus sinensis cvs. Salustiana (Salustiana oranges) fruit at 600 mg/L treated for 3 min at 20 degC postharvest measured after overnight incubation at 17 degC by GC analysis; format: ADME; details: 0.05 h
Procedure, shortened: (§6)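 'Salustiana' oranges were water-washed, dried, dipped, then dried overnight at 17 °C in the dark. Unextracted fruit were used for total residues. Peel from five oranges was frozen at -18 °C. 5 g homogenized peel was extracted with 10 mL ethyl acetate/hexane (1/1) plus 2 g NaCl, shaken 30 min, then 1 mL of organic layer was dried under N2, redissolved in acetone, and run by GC without cleanup. Results are on a whole-fruit basis.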

[15] = test system: Fruit; experiment: Total drug residues in Citrus sinensis cvs. Salustiana (Salustiana oranges) fruit at 600 mg/L treated for 1 min at 50 degC postharvest measured after overnight incubation at 17 degC by GC analysis; format: ADME; procedure, shortened: as §6
[16] = test system: Fruit; experiment: Drug residues in Citrus sinensis cvs. Valencia late (Valencia oranges) at 600 mg/L treated for 1 min at 20 degC postharvest measured after 20 days of storage at 17 degC by GC analysis; format: ADME; procedure, shortened: as §4
[17] = test system: Inner fruit; experiment: Drug residues in Citrus sinensis cvs. Salustiana (Salustiana oranges) inner fruit at 600 mg/L treated for 1 min at 20 degC postharvest measured after overnight incubation at 17 degC by GC analysis; format: ADME; procedure, shortened: as §5
[18] = test system: Inner fruit; experiment: Drug residues in Citrus sinensis cvs. Salustiana (Salustiana oranges) inner fruit at 600 mg/L treated for 3 min at 50 degC postharvest measured after overnight incubation at 17 degC by GC analysis; format: ADME; details: 0.05 h; procedure, shortened: as §5
[19] = test system: Penicillium digitatum; experiment: Fungicidal activity against Penicillium digitatum infected Valenica oranges assessed as fruit weight loss at 600 mg/L treated for 1 min at 20 degC postharvest at 20 hr after fungal conidial inoculation measured after 7 days of storage at 17 degC (water Rvb = 3.13%); format: functional
[20] = test system: Fruit; experiment: Drug residues in Citrus sinensis cvs. Valencia late (Valencia oranges) at 400 mg/L treated for 1 min at 40 degC postharvest measured after 10 days of storage at 17 degC in presence of 2% SBC by GC analysis; format: ADME; procedure, shortened: as §4
[21] = test system: Penicillium digitatum; experiment: Fungicidal activity against TBZ-resistant Penicillium digitatum infected Valencia oranges assessed as postharvest green mold incidence at 200 mg/L treated for 1 min at 50 degC at 20 hr after fungal conidial inoculation measured after 7 days of storage at 20 degC (water Rvb = 56.7%); format: functional

**Q.** Which Activity [1] does the source give for `c1ccc2[nH]c(-c3cscn3)nc2c1` [THIABENDAZOLE] here?
**A.** Its Activity is 8.39%.

**Q.** What about the Activity [2] of the same molecule?
**A.** Its Activity is 18.3%.

**Q.** What about the Activity [3] of the same molecule?
**A.** Its Activity is 0%.

**Q.** What about the Activity [4] of the same molecule?
**A.** Its Activity is 3.22%.

**Q.** And the Drug uptake [5]?
**A.** Its Drug uptake is 1.4 mg/kg.

**Q.** What about the Drug uptake [6] of the same molecule?
**A.** The Drug uptake was 0.13 mg/kg.

**Q.** What about the Activity [7] of the same molecule?
**A.** Its Activity is 2.5%.

**Q.** What about the Activity [8] of the same molecule?
**A.** Its Activity is 13.98%.

**Q.** And the Activity [9]?
**A.** The Activity was 1.7%.

**Q.** What about the Drug uptake [10] of the same molecule?
**A.** Its Drug uptake is 1.4 mg/kg.

**Q.** What about the Drug uptake [11] of the same molecule?
**A.** The Drug uptake was 0.17 mg/kg.

**Q.** And the Activity [12]?
**A.** The Activity was 8.96%.

**Q.** And the Activity [13]?
**A.** Its Activity is 23.3%.

**Q.** What about the Drug uptake [14] of the same molecule?
**A.** Its Drug uptake is 1.1 mg/kg.

**Q.** What about the Drug uptake [15] of the same molecule?
**A.** The Drug uptake was 1.12 mg/kg.

**Q.** And the Drug uptake [16]?
**A.** The Drug uptake was 1.54 mg/kg.

**Q.** And the Drug uptake [17]?
**A.** Its Drug uptake is 0.13 mg/kg.

**Q.** And the Drug uptake [18]?
**A.** Its Drug uptake is 0.4 mg/kg.

**Q.** And the Activity [19]?
**A.** The Activity was 3.59%.

**Q.** What about the Drug uptake [20] of the same molecule?
**A.** Its Drug uptake is 0.65 mg/kg.

**Q.** And the Activity [21]?
**A.** Its Activity is 37.5%.
